Reference: ChEMBL document CHEMBL5120972, “Small-Molecule Inhibitors of the MLL1 CXXC Domain, an Epigenetic Reader of DNA Methylation” (ACS Med Chem Lett, 2022)

Experiments:
[1] = molecular target: Histone-lysine N-methyltransferase 2A (Homo sapiens, UniProt Q03164); assay: Inhibition of GST-tagged human MLL1 (1147 to 1203 residues) expressed in Escherichia coli BL21 cells incubated for 30 mins by fluorescence polarization assay
Summary of the method: (§1)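 Competition fluorescence polarization assay. CXXC domain protein is held at 2× its own KD. All domains are expressed and purified by the same method. Standard deviations come from three separate measurements.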

[2] = molecular target: T1, Lysine-specific demethylase 2B (Homo sapiens, UniProt Q8NHM5); assay: Inhibition of GST-tagged human KDM2B (604 to 660 residues) expressed in Escherichia coli BL21 cells incubated for 30 mins by fluorescence polarization assay; summary of the method: as §1
T1 sequence (Q8NHM5 whole entry): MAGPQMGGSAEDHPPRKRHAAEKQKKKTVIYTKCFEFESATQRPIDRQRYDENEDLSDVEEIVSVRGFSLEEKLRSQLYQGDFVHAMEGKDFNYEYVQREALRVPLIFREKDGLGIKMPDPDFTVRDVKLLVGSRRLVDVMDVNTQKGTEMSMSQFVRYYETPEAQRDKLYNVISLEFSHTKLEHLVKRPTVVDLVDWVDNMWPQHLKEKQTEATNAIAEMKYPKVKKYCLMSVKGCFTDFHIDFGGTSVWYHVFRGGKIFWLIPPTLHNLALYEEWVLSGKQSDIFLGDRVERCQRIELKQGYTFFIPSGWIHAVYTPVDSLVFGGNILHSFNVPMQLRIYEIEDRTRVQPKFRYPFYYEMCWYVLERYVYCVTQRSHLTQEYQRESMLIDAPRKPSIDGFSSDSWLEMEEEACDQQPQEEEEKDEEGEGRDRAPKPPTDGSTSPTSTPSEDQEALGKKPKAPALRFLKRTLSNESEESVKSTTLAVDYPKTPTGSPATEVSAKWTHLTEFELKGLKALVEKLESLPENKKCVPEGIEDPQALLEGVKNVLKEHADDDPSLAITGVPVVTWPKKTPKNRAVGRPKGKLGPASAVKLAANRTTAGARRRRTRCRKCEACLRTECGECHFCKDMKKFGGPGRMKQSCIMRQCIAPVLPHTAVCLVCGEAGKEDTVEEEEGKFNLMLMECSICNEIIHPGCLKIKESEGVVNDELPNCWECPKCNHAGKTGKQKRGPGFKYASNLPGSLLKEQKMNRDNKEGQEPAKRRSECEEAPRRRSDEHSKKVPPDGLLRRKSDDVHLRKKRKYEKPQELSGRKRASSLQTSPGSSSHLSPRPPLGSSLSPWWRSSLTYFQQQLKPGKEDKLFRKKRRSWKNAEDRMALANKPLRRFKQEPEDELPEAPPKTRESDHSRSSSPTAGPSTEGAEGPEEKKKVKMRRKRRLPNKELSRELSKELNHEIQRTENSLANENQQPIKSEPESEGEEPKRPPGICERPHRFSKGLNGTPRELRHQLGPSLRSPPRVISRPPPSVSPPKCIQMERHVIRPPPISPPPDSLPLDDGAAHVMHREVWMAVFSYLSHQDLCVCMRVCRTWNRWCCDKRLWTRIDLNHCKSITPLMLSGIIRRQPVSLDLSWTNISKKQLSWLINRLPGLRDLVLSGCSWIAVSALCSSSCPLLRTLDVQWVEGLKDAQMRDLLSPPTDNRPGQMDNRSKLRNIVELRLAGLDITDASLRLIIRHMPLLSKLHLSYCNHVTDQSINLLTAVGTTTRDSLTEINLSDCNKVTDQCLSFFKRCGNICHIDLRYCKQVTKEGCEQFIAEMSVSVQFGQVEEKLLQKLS

[3] = molecular target: T2, CXXC-type zinc finger protein 4 (Homo sapiens, UniProt Q9H2H0); assay: Inhibition of GST-tagged human IDAX (130 to 181 residues) expressed in Escherichia coli BL21 cells incubated for 30 mins by fluorescence polarization assay; summary of the method: as §1
T2 sequence (Q9H2H0 whole entry): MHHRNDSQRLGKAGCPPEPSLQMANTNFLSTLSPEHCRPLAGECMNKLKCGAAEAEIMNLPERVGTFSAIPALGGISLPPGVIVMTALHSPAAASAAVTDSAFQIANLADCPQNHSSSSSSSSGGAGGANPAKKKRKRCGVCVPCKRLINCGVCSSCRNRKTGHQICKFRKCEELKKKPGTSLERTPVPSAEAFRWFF

[4] = molecular target: T3, CXXC-type zinc finger protein 5 (Homo sapiens, UniProt Q7LFL8); assay: Inhibition of GST-tagged human CXXC5 (255 to 305 residues) expressed in Escherichia coli BL21 cells incubated for 30 mins by fluorescence polarization assay; summary of the method: as §1
T3 sequence (Q7LFL8 whole entry): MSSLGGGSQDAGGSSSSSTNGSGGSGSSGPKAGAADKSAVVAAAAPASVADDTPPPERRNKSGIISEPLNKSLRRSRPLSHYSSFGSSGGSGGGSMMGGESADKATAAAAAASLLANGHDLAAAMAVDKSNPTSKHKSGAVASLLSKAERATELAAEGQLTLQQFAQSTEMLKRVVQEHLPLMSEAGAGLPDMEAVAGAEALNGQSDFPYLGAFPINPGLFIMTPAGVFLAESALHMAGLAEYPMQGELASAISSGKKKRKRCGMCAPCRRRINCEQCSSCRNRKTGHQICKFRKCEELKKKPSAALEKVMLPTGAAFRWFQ

Sequence of Histone-lysine N-methyltransferase 2A (Q03164 1-2718 limits assumed): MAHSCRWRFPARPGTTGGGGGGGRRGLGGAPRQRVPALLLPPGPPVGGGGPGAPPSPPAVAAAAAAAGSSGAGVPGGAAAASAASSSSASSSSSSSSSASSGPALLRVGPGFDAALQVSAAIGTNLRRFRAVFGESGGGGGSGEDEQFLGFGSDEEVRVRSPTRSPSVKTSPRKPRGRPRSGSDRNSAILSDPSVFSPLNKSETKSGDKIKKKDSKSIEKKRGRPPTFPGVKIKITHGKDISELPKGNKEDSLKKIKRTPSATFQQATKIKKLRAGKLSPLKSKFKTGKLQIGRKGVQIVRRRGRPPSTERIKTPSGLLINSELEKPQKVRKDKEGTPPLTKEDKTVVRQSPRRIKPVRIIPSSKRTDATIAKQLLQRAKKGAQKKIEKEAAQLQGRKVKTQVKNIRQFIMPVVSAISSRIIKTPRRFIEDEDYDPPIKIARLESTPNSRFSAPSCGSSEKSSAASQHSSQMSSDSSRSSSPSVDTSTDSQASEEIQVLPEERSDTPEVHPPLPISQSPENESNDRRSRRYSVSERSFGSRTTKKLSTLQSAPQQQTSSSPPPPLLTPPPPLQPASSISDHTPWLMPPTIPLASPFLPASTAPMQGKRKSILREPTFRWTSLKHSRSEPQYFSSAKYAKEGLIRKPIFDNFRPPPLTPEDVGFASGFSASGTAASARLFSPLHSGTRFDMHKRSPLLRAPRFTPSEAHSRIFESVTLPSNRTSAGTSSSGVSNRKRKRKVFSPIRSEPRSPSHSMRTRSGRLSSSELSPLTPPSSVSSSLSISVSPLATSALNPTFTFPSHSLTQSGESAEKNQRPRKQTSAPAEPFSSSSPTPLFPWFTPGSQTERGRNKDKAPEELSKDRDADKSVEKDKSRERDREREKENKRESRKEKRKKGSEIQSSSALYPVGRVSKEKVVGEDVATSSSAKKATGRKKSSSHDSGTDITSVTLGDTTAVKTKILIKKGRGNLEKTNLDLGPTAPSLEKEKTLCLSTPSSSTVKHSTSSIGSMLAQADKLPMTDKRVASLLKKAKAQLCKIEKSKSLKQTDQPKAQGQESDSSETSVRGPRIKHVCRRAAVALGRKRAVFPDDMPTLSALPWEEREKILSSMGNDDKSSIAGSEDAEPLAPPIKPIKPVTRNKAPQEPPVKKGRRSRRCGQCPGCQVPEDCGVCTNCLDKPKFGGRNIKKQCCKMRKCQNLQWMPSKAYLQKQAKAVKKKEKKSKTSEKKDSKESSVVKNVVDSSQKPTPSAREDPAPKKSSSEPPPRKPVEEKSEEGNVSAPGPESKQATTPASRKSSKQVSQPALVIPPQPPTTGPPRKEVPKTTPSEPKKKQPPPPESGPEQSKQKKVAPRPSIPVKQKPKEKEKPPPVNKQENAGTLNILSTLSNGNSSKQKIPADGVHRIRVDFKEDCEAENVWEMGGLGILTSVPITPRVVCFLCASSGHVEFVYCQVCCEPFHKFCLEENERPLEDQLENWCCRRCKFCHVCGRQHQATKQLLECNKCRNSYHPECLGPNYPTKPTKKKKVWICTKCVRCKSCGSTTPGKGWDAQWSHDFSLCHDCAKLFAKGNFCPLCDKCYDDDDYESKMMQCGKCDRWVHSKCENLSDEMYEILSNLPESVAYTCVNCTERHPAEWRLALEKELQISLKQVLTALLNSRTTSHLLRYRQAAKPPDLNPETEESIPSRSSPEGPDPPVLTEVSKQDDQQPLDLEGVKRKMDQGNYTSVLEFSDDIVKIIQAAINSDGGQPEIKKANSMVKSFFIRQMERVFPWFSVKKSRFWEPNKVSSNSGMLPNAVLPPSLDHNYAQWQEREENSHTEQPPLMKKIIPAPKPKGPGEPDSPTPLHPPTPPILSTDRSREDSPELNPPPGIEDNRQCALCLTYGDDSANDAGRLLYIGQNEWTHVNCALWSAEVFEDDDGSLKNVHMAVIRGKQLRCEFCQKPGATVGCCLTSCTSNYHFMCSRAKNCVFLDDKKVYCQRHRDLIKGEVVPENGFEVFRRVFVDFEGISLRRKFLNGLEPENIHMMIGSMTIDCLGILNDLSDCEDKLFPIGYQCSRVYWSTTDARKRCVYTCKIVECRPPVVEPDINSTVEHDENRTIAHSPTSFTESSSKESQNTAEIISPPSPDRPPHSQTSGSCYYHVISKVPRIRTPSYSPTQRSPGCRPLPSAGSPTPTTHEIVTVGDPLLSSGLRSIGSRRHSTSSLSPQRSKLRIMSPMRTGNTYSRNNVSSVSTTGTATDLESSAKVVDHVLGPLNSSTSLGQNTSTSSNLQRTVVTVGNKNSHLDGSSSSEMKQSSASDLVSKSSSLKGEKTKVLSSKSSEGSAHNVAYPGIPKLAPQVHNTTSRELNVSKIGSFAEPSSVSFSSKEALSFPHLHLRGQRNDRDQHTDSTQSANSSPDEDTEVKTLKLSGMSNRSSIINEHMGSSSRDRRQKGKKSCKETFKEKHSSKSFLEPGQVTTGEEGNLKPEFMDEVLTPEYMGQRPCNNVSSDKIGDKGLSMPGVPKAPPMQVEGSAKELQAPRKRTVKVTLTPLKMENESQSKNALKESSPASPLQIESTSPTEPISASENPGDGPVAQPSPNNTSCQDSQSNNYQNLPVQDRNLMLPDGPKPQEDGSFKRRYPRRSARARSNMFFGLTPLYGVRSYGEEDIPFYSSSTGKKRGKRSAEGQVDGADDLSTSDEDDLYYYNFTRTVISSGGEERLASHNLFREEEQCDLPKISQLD
Sequence of Histone-lysine N-methyltransferase 2A (Q03164 2719-3969 limits assumed): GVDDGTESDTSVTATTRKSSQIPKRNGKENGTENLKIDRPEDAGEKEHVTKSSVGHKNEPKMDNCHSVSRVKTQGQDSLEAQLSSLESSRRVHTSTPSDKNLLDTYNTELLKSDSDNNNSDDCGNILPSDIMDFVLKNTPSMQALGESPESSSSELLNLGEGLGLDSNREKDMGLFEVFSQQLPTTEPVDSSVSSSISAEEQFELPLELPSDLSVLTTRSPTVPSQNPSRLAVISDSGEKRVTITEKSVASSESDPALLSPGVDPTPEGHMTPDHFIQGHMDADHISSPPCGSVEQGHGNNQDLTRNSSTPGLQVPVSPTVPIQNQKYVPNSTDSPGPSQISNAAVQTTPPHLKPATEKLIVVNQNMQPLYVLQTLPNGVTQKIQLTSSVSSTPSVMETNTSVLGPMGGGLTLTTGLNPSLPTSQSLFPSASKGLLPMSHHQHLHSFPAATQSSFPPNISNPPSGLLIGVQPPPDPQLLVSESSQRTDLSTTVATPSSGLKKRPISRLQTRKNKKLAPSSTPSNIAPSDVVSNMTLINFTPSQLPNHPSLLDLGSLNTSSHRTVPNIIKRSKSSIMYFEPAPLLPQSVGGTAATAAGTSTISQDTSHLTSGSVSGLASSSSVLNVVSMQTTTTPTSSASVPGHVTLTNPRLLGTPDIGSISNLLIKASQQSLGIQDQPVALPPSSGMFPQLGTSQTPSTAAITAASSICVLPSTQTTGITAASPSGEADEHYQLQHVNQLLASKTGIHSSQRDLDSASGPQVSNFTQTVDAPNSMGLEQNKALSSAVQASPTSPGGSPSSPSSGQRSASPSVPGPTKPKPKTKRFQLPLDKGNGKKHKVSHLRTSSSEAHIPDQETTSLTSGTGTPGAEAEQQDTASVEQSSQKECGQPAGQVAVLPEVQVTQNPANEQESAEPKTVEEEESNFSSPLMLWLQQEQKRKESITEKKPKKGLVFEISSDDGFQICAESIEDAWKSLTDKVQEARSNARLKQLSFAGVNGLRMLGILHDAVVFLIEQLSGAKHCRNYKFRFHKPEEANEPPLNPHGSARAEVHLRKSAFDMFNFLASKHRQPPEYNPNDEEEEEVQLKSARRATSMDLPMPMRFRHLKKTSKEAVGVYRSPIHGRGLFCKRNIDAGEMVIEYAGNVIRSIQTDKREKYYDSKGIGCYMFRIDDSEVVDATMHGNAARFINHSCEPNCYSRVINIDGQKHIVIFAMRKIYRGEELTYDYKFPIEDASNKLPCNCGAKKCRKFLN

| SMILES | IC50 [1] | IC50 [2] | IC50 [3] | IC50 [4] |
| --- | --- | --- | --- | --- |
| C=CC(=O)N1CCC(C(=O)O)(c2ccc(Cl)cc2)CC1 | 41 µM | 53 µM | 33 µM | 53 µM |
| C=CC(=O)N1CCC(c2ccccc2)(c2nnn[nH]2)CC1 | 4.9 µM | 8.3 µM | 2.4 µM | 28 µM |
| C=CC(=O)N1CCC(C(=O)O)(c2ccc(OCC)cc2)CC1 | 3.3 µM | 3.6 µM | 1.2 µM | 16.2 µM |
| C=CC(=O)N1CCC(c2ccc(OCC)cc2)(c2nnn[nH]2)CC1 | 22 µM | 30 µM | 8.9 µM | 131 µM |
| C=CC(=O)N1CCC(c2ccc(OC)cc2)(c2nnn[nH]2)CC1 | 15 µM | 32 µM | 8.3 µM | 56 µM |
| C=CC(=O)N1CCC(C(=O)NS(=O)(=O)c2ccccc2)(c2ccccc2)CC1 | 46 µM | 35 µM | 23 µM | 53 µM |
| C=CC(=O)N1CCC(c2cccc(OCC)c2)(c2nnn[nH]2)CC1 | 7.7 µM | 9.4 µM | 2.2 µM | 40 µM |
| C=CC(=O)N1CCC(C(=O)O)(c2ccc(OC)cc2)CC1 | 43 µM | 53 µM | 35 µM | 47 µM |
| C=CC(=O)N1CCC(C(=O)O)(c2ccccc2)CC1 | 7.1 µM | 6.4 µM | 4 µM | 4.8 µM |
